Test results published in PubChem BioAssay.
Inconclusive results are not listed.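 The calls were made as follows, unless noted: active = inhibition over a set limit, the all-compound mean plus 3 SD, in both replicate runs; inconclusive = over that limit in just one replicate run; inactive = at or under that limit in both runs.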

What was measured:
[1] = S. cerevisiae growth inhibition in permissive medium (OD615), pilot counter-assay for S. cerevisiae lifespan shortening project, permissive growth control (AID 705;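 active = growth inhibition above 25% in both replicates, a cutoff set 3 SD above the mean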); details: OD615, 24 h, at 10 µM, hits give high values
Method in brief: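 assay system = Saccharomyces cerevisiae strain carrying genetically modified DeaD replicative-lifespan system | medium = SC raffinose/galactose permissive medium | dosing = 10 µM single dose, 0.25% DMSO | schedule = 24 h compound exposure at 30 °C after 4 h pre-growth | measured by = OD at 615 nm | read-out basis = growth inhibition from lowered OD615 after 24 h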

[2] = S. cerevisiae growth inhibition in restrictive medium, OD615, pilot screen, restrictive growth control, yeast lifespan reduction project (AID 706;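 active = growth inhibition above a set limit, 3 SD over mean compound inhibition, in both replicates, cut at about 43% in these data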;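 also: modified DeaD lifespan yeast strain shifted to restrictive glucose medium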); details: OD615, 48 h, at 10 µM, hits give high values
Method in brief: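 Buffer or medium: CSMM-D glucose medium. Material: genetically modified Saccharomyces cerevisiae, DeaD replicative lifespan assay strain. Times: 48 h compound exposure at 30 °C. Measured by: optical density at 615 nm.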

[3] = doxorubicin toxicity protection in MRP-1 cells – H69AR cells, CellTiter-Glo, duplicate, MRP-1 activator project, pilot screen (AID 807;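 active = viability increase at or above a cutoff of the median across tested compounds plus 3 SD, cut at about 8.5% in these data, passing the limit was not always enough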;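 also: compound pretreatment 18-22 h then 72 h combined with doxorubicin; 0% = doxorubicin alone and 100% = vehicle without doxorubicin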); details: H69AR viability with doxorubicin, CellTiter-Glo luminescence; at 10 µM; hits give high values
[4] = viability of HCT116 without oncogenic beta-catenin – human colon tumor cells, pilot screen (AID 823;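 active = cell viability at or below a set limit in both duplicate runs, the limit being the all-compound median minus 4 SD, cut at about 23% in these data, passing the limit was not always enough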;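 also: 0% = wells killed by 20 µM Hyamine and 100% = untreated DMSO cell wells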); details: HCT116 beta-catenin knockout viability, CellTiter-Glo, 60 h; at 10 µM; hits give low values
[5] = viability of PTEN-null HCT116 cells – cell-based, HCT116 clonal line, CellTiter-Glo, pilot screen (AID 824;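 active = viability at or below 27.92% in each of two runs, the all-compound median minus 4 SD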;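 also: 0% = 20 µM Hyamine control and 100% = vehicle cell control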); details: HCT116 PTEN-deleted viability, 60 h, at 10 µM, hits give low values
[6] = RAM pathway blockade in budding yeast – dse1pr::URA3 reporter, 5-FOA selection, pilot screen (AID 869);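 also: 0% = DMSO wells with no growth and 100% = 10 µM 1-NA-PP1 with full growth; RAM network block rescues cells from 5-FOA so hits raise OD615 growth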; details: S. cerevisiae dse1pr::URA3 5-FOA growth, OD615, 2 d; at 10 µM; hits give high values; strain carries analog-sensitive mutant Cbk1 kinase
[7] = RAM signaling pathway blockade in yeast – S. cerevisiae, Pdr1DBD-CYC8 efflux-inhibited sensitized strain, primary screen (AID 1298;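 active = RAM network inhibition above 8.4% in each of two replicates, 3 SD over the compound average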;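 also: 0% = DMSO untreated cells without growth and 100% = 10 µM 1-NA-PP1 full growth; higher means more yeast growth rescued from 5-FOA killing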); details: S. cerevisiae cbk1-as DSE1-URA3 strain, 5-FOA growth OD615, 2 d; at 50 µM; hits give high values

CC1CCN(c2nc(-c3ccco3)c3c(c2C#N)CC(C)(C)OC3)CC1
inactive: growth inhibition [1] -15% | growth inhibition [2] -3.74% | viability increase [3] -6.85% | viability [4] 90.8% | viability [5] 89.6% | inhibition [6] 0.175% | RAM network inhibition [7] 0.92%

COc1ccc(OC)c(C2C(C(=O)Nc3ccccc3OC)=C(C)Nc3nc(CCCO)nn32)c1 (stereo not given)
inactive: growth inhibition [1] 4.07% | growth inhibition [2] -1.39% | viability increase [3] -2.08% | viability [4] 98.9% | viability [5] 96.8% | inhibition [6] 3.86% | RAM network inhibition [7] 4.26%

CN(C)S(=O)(=O)c1ccc(NC(=O)C2COc3ccccc3O2)cc1 (stereo not given)
inactive: growth inhibition [1] -9.66% | growth inhibition [2] -10.9% | viability increase [3] 0.49% | viability [4] 90.2% | viability [5] 83.8% | inhibition [6] 1.27% | RAM network inhibition [7] 2.63%

CCC(Sc1nncn1C)C(=O)Nc1nnc(-c2ccccc2Cl)s1 (stereo not given)
inactive: growth inhibition [1] -3.46% | growth inhibition [2] 31.5% | viability increase [3] -0.85% | viability [4] 103% | viability [5] 92.5% | inhibition [6] 1.72% | RAM network inhibition [7] 2.58%

CCOc1ccc(NC(=O)N2CCC(n3c(=O)[nH]c4ccccc43)CC2)cc1
inactive: growth inhibition [1] -13.3% | growth inhibition [2] -22% | viability increase [3] 6.11% | viability [4] 83.2% | viability [5] 84.2% | inhibition [6] 1.9% | RAM network inhibition [7] 2.37%

O=S(=O)(NCCO)c1cccc2cccnc12
inactive: growth inhibition [1] -8.73% | growth inhibition [2] -10.2% | viability increase [3] -1.21% | viability [4] 94% | viability [5] 85.4% | inhibition [6] 1.24% | RAM network inhibition [7] -0.64%

O=C(OCC(=O)c1cccs1)c1ccc(NC(=O)c2ccco2)cc1
inactive: growth inhibition [1] -6.02% | growth inhibition [2] -19.9% | viability increase [3] -3.62% | viability [4] 96.9% | viability [5] 76.1% | inhibition [6] 0.87% | RAM network inhibition [7] 0.26%

CC1=C(C(=O)OCCOc2ccccc2)C(c2ccc(C)o2)C2=C(CC(C)(C)CC2=O)N1 (stereo not given)
inactive: growth inhibition [1] -17.6% | growth inhibition [2] -10.8% | viability increase [3] -0.88% | viability [4] 78.2% | viability [5] 78.6% | inhibition [6] 1.73% | RAM network inhibition [7] 7.5%

CC1(C)C(=O)OC(c2cc(Br)ccc2O)C(C)(C)C1=O (stereo not given)
inactive: growth inhibition [1] -8.82% | growth inhibition [2] -1.84% | viability increase [3] -2.35% | viability [4] 90.2% | viability [5] 82.1% | inhibition [6] -0.355% | RAM network inhibition [7] 4.3%

COc1ccc(-n2c(Cn3c(=O)sc4ccccc43)nnc2SC)cc1
inactive: growth inhibition [1] -12.1% | growth inhibition [2] -8.38% | viability increase [3] -2.26% | viability [4] 101% | viability [5] 89.6% | inhibition [6] 2.47% | RAM network inhibition [7] 1.33%

CC(=O)Nc1nonc1-c1nc2ccccc2n1Cc1nnc(C)o1
inactive: growth inhibition [1] 3.66% | growth inhibition [2] 2.84% | viability increase [3] -3.32% | viability [4] 99.7% | viability [5] 97.1% | inhibition [6] 2.09% | RAM network inhibition [7] 1.99%

Cc1ccc(S(=O)(=O)N(C)Cc2nc(-c3ccc(Br)cc3)no2)cc1
inactive: growth inhibition [1] -3.27% | growth inhibition [2] -0.88% | viability increase [3] 0.27% | viability [4] 89.5% | viability [5] 87.8% | inhibition [6] 2.72% | RAM network inhibition [7] 3.02%

O=C(Nc1nnc(-c2ccc3c(c2)CCCC3)o1)C1COc2ccccc2O1 (stereo not given)
inactive: growth inhibition [1] 5.39% | growth inhibition [2] 23% | viability increase [3] -2.7% | viability [4] 44.3% | viability [5] 51.1% | inhibition [6] 0.315% | RAM network inhibition [7] -1.78%

COc1ccc(-n2c(Cc3cc(=O)[nH]c(=O)[nH]3)nnc2SCC(=O)Nc2ccccc2)cc1
inactive: growth inhibition [1] 5.82% | growth inhibition [2] 3.9% | viability increase [3] 0.25% | viability [4] 105% | viability [5] 98.7% | inhibition [6] 0.48% | RAM network inhibition [7] 2.13%

COc1ccc2c(c1)C(=O)CC(c1ccccc1F)O2 (stereo not given)
inactive: growth inhibition [1] -12% | growth inhibition [2] -1.22% | viability increase [3] -3.63% | viability [4] 65.4% | viability [5] 74.3% | inhibition [6] 1.22% | RAM network inhibition [7] 5.83%

CCCN1C(=O)c2cc(C(=O)NCc3cccs3)ccc2C1O (stereo not given)
inactive: growth inhibition [1] -5.98% | growth inhibition [2] -16.4% | viability increase [3] -0.99% | viability [4] 107% | viability [5] 96.7% | inhibition [6] 1.94% | RAM network inhibition [7] -0.69%

COc1ccc(N=C2SC(C(=O)O)CC(=O)N2C)cc1 (stereo not given)
inactive: growth inhibition [1] -5.94% | growth inhibition [2] 7.82% | viability increase [3] -0.87% | viability [4] 98.1% | viability [5] 101% | inhibition [6] 0.35% | RAM network inhibition [7] 3.61%

COc1ccc(CN2C(=O)CCC2(C)C(=O)NC2CCCC2)c(OC)c1 (stereo not given)
inactive: growth inhibition [1] -5.04% | growth inhibition [2] -4.46% | viability increase [3] 0.91% | viability [4] 105% | viability [5] 101% | inhibition [6] 0.71% | RAM network inhibition [7] 2.04%

Cc1cccc(N2CCN(C(=O)C3CCCN(S(=O)(=O)c4cccc5cccnc45)C3)CC2)c1C (stereo not given)
inactive: growth inhibition [1] -6.73% | growth inhibition [2] 12.1% | viability increase [3] -4.58% | viability [4] 30.5% | viability [5] 35.8% | inhibition [6] 1.32% | RAM network inhibition [7] 1%

CCOC(=O)c1c(C2CCN(C(=O)OCC)CC2)nc2ccccn12
inactive: growth inhibition [1] -9.71% | growth inhibition [2] -12.6% | viability increase [3] -1.79% | viability [4] 95.4% | viability [5] 88.7% | inhibition [6] 2.99% | RAM network inhibition [7] 2.43%

O=C1CSC(c2nn(-c3ccccc3)cc2-c2cc3ccccc3oc2=O)N1Cc1ccco1 (stereo not given)
inactive: growth inhibition [1] -1.13% | growth inhibition [2] 1.33% | viability increase [3] -4.75% | viability [4] 77.4% | viability [5] 76.9% | inhibition [6] 2.16% | RAM network inhibition [7] 2.95%

Cn1c2ccc(CC(=O)O)cc2c2cc(CC(=O)O)ccc21
inactive: growth inhibition [1] 1.85% | growth inhibition [2] -12.4% | viability increase [3] -3.54% | viability [4] 96.8% | viability [5] 89.7% | inhibition [6] 1.1% | RAM network inhibition [7] 0.98%

Cc1onc(-c2ccccc2Cl)c1C(=O)OCn1nnc2ccccc2c1=O
inactive: growth inhibition [1] -5.29% | growth inhibition [2] -2.08% | viability increase [3] -1.94% | viability [4] 84.4% | viability [5] 87.3% | inhibition [6] 2.41% | RAM network inhibition [7] 7.77%

CCOC(=O)c1sc2nc3n(c(=O)c2c1C)CCCCC3
inactive: growth inhibition [1] -4.76% | growth inhibition [2] 5.75% | viability increase [3] 6.25% | viability [4] 87.5% | viability [5] 103% | inhibition [6] 0.475% | RAM network inhibition [7] 4.46%

CCOC(=O)c1nc2nc(C)cc(=O)n2[nH]1
inactive: growth inhibition [1] -14.5% | growth inhibition [2] -7.54% | viability increase [3] 0.46% | viability [4] 105% | viability [5] 97.7% | inhibition [6] 0.96% | RAM network inhibition [7] 4.54%
